# Results gathered from unrelated publications.
# Cell line: NCI-H522
# Read-out: cell growth or viability
Compound,technique,tested at,time,quantity,value
COc1ccc(C(=O)/C=C/c2cccc(Br)c2)cc1S(N)(=O)=O,SRB,,48 h,GI50,1600 nM
O=C1NC(=NCc2cccs2)S/C1=C\c1ccc2ncccc2c1,,,,IC50,> 10000 nM
COc1ccc(C(=O)/C=C/c2cccnc2)cc1S(N)(=O)=O,SRB,10 µM,,inhibition,168%
CCc1n(Cc2ccc3ccccc3n2)cc[n+]1Cc1ccc2ccccc2n1,SRB,,,TGI,1490 nM
Cc1cc(C)n(C(=S)[S][Au][PH](CCCCCC[PH]([Au][S]C(=S)n2nc(C)cc2C)(c2ccccc2)c2ccccc2)(c2ccccc2)c2ccccc2)n1,SRB,,,GI50,1240 nM
COc1ccc(C2=Nn3c(NN=C4C(=O)Nc5ccc(OC)cc54)nnc3SC2)cc1,SRB,10 µM,,inhibition,25%
CCCc1n(Cc2ccc3ccccc3n2)cc[n+]1Cc1ccc2ccccc2n1,SRB,,,TGI,4300 nM
COc1ccc(C2=Nn3c(NN=C4C(=O)Nc5ccc(Cl)cc54)nnc3SC2)cc1,SRB,10 µM,,inhibition,34%
Cc1n(Cc2ccc3ccccc3n2)cc[n+]1Cc1ccc2ccccc2c1,SRB,,,TGI,1460 nM
COc1ccccc1/C=C/C(=O)c1ccc(OC)c(S(N)(=O)=O)c1,SRB,10 µM,,inhibition,110%
COc1cc(-c2ccc(-c3ccc(C(=N)N)nc3)s2)cc(OC)c1OC,SRB,,,GI50,1800 nM
c1ccc(-c2n(Cc3ccc4ccccc4c3)cc[n+]2Cc2ccc3ccccc3c2)cc1,SRB,,,TGI,2580 nM
COc1ccc(C(=O)/C=C/c2ccc3ccccc3c2)cc1S(N)(=O)=O,SRB,10 µM,,inhibition,163%
